This is an account of results in ChEMBL document CHEMBL2150987, “Synthesis and evaluation of novel 1,3,4-oxadiazole derivatives of marine bromopyrrole alkaloids as antimicrobial agent” (2012).

In brackets after ≈: the same amount, converted by molar mass.

For orientation: MIC means the least concentration at which growth counts as inhibited. Read a low MIC as a more susceptible organism.

What all share (type): functional
The subject of assay [1] is Mycobacterium tuberculosis. As to the kind of experiment: Antitubercular activity against Mycobacterium tuberculosis H37Rv after 7 days by resazurin microtiter assay. As to conditions: 168 h. (In general: The colour change of resazurin is a common sign of viable cells or microbes.)
Another assay concerns Klebsiella pneumoniae. As to the kind of experiment: Antibacterial activity against Klebsiella pneumoniae after 24 hrs by broth dilution method. The gist of the method: (§1)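 Nutrient broth containing logarithmic twofold serial dilutions of compound, inoculated with about 5 × 10⁵ CFU/mL of actively dividing bacteria, incubated 24 h at 37 °C. Growth was read visually and spectrophotometrically. MIC was the lowest concentration (highest dilution) that arrested growth. Ciprofloxacin served as standard.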
In general terms: Dilution methods test growth across graded concentrations, often in twofold steps.

The next assay concerns Staphylococcus aureus. As to the kind of experiment: Antibacterial activity against Staphylococcus aureus ATCC 25923 after 24 hrs by broth dilution method. Particulars: ATCC 25923, 24 h. Summed up:
as §1

The next assay has as its system Escherichia coli. As to the kind of experiment: Antibacterial activity against Escherichia coli ATCC 25922 after 24 hrs by broth dilution method. As to conditions: ATCC 25922, 24 h. Summed up:
as §1

In another assay the test system is Pseudomonas aeruginosa. In words: Antibacterial activity against Pseudomonas aeruginosa ATCC 27853 after 24 hrs by broth dilution method. Particulars: ATCC 27853, 24 h. The gist of the method:
as §1

A further assay relates to Candida albicans. In words: Antifungal activity against Candida albicans after 48 hrs by […].

Regarding `O=[N+]([O-])c1ccc(-c2nnc(-c3cc(Br)c(Br)[nH]3)o2)cc1`, the MIC in assay [1] is 9 mg/L (≈ 21.7 µM); in the assay with Klebsiella pneumoniae it was 100 mg/L (≈ 242 µM); against Staphylococcus aureus it was 1.56 mg/L (≈ 3.77 µM); against Escherichia coli, 1.56 mg/L (≈ 3.77 µM); in the assay on Pseudomonas aeruginosa, 6.25 mg/L (≈ 15.1 µM); in the assay on Candida albicans, 1.56 mg/L (≈ 3.77 µM).
Turning to `Brc1cc(-c2nnc(/C=C/c3ccccc3)o2)[nH]c1Br`, the MIC in assay [1] came out at 78.5 mg/L (≈ 199 µM); in the assay with Klebsiella pneumoniae, 100 mg/L (≈ 253 µM); in the assay on Staphylococcus aureus, 3.12 mg/L (≈ 7.91 µM); with Escherichia coli, 12.5 mg/L (≈ 31.6 µM); in the assay with Pseudomonas aeruginosa, 6.25 mg/L (≈ 15.8 µM); against Candida albicans it was 12.5 mg/L (≈ 31.6 µM).
Consider `CCSc1nnc(-c2cc(Br)c(Br)[nH]2)o1`, for which the MIC worked out at 118 mg/L (≈ 334 µM) in assay [1]; 100 mg/L (≈ 283 µM) with Klebsiella pneumoniae; 12.5 mg/L (≈ 35.4 µM) with Staphylococcus aureus; 12.5 mg/L (≈ 35.4 µM) against Escherichia coli; 25 mg/L (≈ 70.8 µM) in the assay on Pseudomonas aeruginosa; 12.5 mg/L (≈ 35.4 µM) against Candida albicans.
Turning to `Brc1cc(-c2nnc(Sc3ccccc3)o2)[nH]c1Br`, the MIC in assay [1] was 23.5 mg/L (≈ 58.6 µM); with Klebsiella pneumoniae, 100 mg/L (≈ 249 µM); against Staphylococcus aureus, 12.5 mg/L (≈ 31.2 µM); against Escherichia coli, 12.5 mg/L (≈ 31.2 µM); in the assay on Pseudomonas aeruginosa, 25 mg/L (≈ 62.3 µM); against Candida albicans, 6.25 mg/L (≈ 15.6 µM).
`C[C@@H]1[C@H](O)[C@@H](C)/C=C/C=C/C=C/C=C/C=C/C=C/C=C/[C@H](O[C@@H]2O[C@H](C)[C@@H](O)[C@H](N)[C@@H]2O)C[C@@H]2O[C@](O)(C[C@@H](O)C[C@@H](O)[C@H](O)CC[C@@H](O)C[C@@H](O)CC(=O)O[C@H]1C)C[C@H](O)[C@H]2C(=O)O` [AMPHOTERICIN B] came in with an MIC in the assay on Candida albicans of 1.56 mg/L (≈ 1.69 µM).
Consider `Brc1cc(-c2nnc(-c3ccccc3)o2)[nH]c1Br`, for which the MIC in assay [1] worked out at 98.7 mg/L (≈ 267 µM); against Klebsiella pneumoniae, 100 mg/L (≈ 271 µM); in the assay with Staphylococcus aureus it was 6.25 mg/L (≈ 16.9 µM); against Escherichia coli it was 12.5 mg/L (≈ 33.9 µM); in the assay with Pseudomonas aeruginosa it was 6.25 mg/L (≈ 16.9 µM); against Candida albicans, 12.5 mg/L (≈ 33.9 µM).
Regarding `Brc1cc(-c2nnc(-c3cc(Br)c(Br)[nH]3)o2)[nH]c1Br`, the MIC turned out to be 3.5 mg/L (≈ 6.79 µM) in assay [1]; 100 mg/L (≈ 194 µM) against Klebsiella pneumoniae; 1.56 mg/L (≈ 3.02 µM) in the assay with Staphylococcus aureus; 1.56 mg/L (≈ 3.02 µM) against Escherichia coli; 6.25 mg/L (≈ 12.1 µM) against Pseudomonas aeruginosa; 1.56 mg/L (≈ 3.02 µM) against Candida albicans.
`O=C(Cc1ccccc1)c1nnc(-c2cc(Br)c(Br)[nH]2)o1`: the MIC in assay [1] amounted to 146 mg/L (≈ 355 µM); in the assay on Klebsiella pneumoniae, 100 mg/L (≈ 243 µM); in the assay with Staphylococcus aureus, 3.12 mg/L (≈ 7.6 µM); with Escherichia coli, 3.12 mg/L (≈ 7.6 µM); with Pseudomonas aeruginosa it was 12.5 mg/L (≈ 30.4 µM); against Candida albicans, 12.5 mg/L (≈ 30.4 µM).
As to `Nc1ccc(-c2nnc(-c3cc(Br)c(Br)[nH]3)o2)cc1`, the MIC in assay [1] is 16.5 mg/L (≈ 43 µM); against Klebsiella pneumoniae, 100 mg/L (≈ 260 µM); against Staphylococcus aureus it was 3.12 mg/L (≈ 8.14 µM); with Escherichia coli, 1.56 mg/L (≈ 4.06 µM); against Pseudomonas aeruginosa, 6.25 mg/L (≈ 16.3 µM); against Candida albicans, 12.5 mg/L (≈ 32.5 µM).
As for `Clc1ccc(-c2nnc(-c3cc(Br)c(Br)[nH]3)o2)c(Cl)c1`, the minimum inhibitory concentration (MIC) turned out to be 1.6 mg/L (≈ 3.65 µM) in assay [1]; 100 mg/L (≈ 228 µM) in the assay on Klebsiella pneumoniae; 6.25 mg/L (≈ 14.3 µM) against Staphylococcus aureus; 12.5 mg/L (≈ 28.5 µM) against Escherichia coli; 6.25 mg/L (≈ 14.3 µM) against Pseudomonas aeruginosa; 12.5 mg/L (≈ 28.5 µM) against Candida albicans.
Regarding `Brc1cc(-c2nnc(/C=C/C3=COc4ccccc4C3)o2)[nH]c1Br`, the MIC was found to be 2 mg/L (≈ 4.45 µM) in assay [1]; 100 mg/L (≈ 223 µM) against Klebsiella pneumoniae; 1.56 mg/L (≈ 3.47 µM) in the assay with Staphylococcus aureus; 3.12 mg/L (≈ 6.96 µM) in the assay on Escherichia coli; 12.5 mg/L (≈ 27.8 µM) against Pseudomonas aeruginosa; 12.5 mg/L (≈ 27.8 µM) in the assay with Candida albicans.
For `Brc1cc(-c2nnc(-c3ccncc3)o2)[nH]c1Br`, the MIC in assay [1] came to 3.5 mg/L (≈ 9.46 µM); against Klebsiella pneumoniae, 100 mg/L (≈ 270 µM); against Staphylococcus aureus, 1.56 mg/L (≈ 4.22 µM); against Escherichia coli it was 12.5 mg/L (≈ 33.8 µM); in the assay on Pseudomonas aeruginosa, 12.5 mg/L (≈ 33.8 µM); against Candida albicans it was 12.5 mg/L (≈ 33.8 µM).
Turning to `COc1cc(/C=C/c2nnc(-c3cc(Br)c(Br)[nH]3)o2)ccc1O`, the MIC in assay [1] is 112 mg/L (≈ 255 µM); against Klebsiella pneumoniae it was 100 mg/L (≈ 227 µM); against Staphylococcus aureus, 1.56 mg/L (≈ 3.54 µM); in the assay on Escherichia coli, 12.5 mg/L (≈ 28.3 µM); with Pseudomonas aeruginosa, 12.5 mg/L (≈ 28.3 µM); against Candida albicans, 12.5 mg/L (≈ 28.3 µM).
`Fc1ccc(Cl)c(-c2nnc(-c3cc(Br)c(Br)[nH]3)o2)c1`: the MIC in assay [1] worked out at 6.5 mg/L (≈ 15.4 µM); against Klebsiella pneumoniae, 100 mg/L (≈ 237 µM); against Staphylococcus aureus, 1.56 mg/L (≈ 3.7 µM); in the assay with Escherichia coli, 1.56 mg/L (≈ 3.7 µM); with Pseudomonas aeruginosa, 6.25 mg/L (≈ 14.8 µM); in the assay on Candida albicans, 12.5 mg/L (≈ 29.7 µM).
In turn, `NNC(=O)c1ccncc1` [ISONIAZID] yielded an MIC in assay [1] of 0.4 mg/L (≈ 2.92 µM).
For the compound `Clc1ccc(-c2nnc(-c3cc(Br)c(Br)[nH]3)o2)cc1`, the MIC in assay [1] came out at 9.5 mg/L (≈ 23.5 µM); in the assay on Klebsiella pneumoniae, 100 mg/L (≈ 248 µM); with Staphylococcus aureus, 1.56 mg/L (≈ 3.87 µM); against Escherichia coli, 1.56 mg/L (≈ 3.87 µM); against Pseudomonas aeruginosa it was 6.25 mg/L (≈ 15.5 µM); against Candida albicans it was 12.5 mg/L (≈ 31 µM).
Consider `O=C(CSc1nnc(-c2cc(Br)c(Br)[nH]2)o1)c1ccccc1`, for which the MIC in assay [1] stood at 1.5 mg/L (≈ 3.39 µM); with Klebsiella pneumoniae it was 100 mg/L (≈ 226 µM); against Staphylococcus aureus, 12.5 mg/L (≈ 28.2 µM); against Escherichia coli, 3.12 mg/L (≈ 7.05 µM); against Pseudomonas aeruginosa it was 12.5 mg/L (≈ 28.2 µM); in the assay on Candida albicans, 1.56 mg/L (≈ 3.52 µM).
Turning to `Sc1nnc(-c2cc(Br)c(Br)[nH]2)o1`, the MIC in assay [1] stood at 54.5 mg/L (≈ 168 µM); with Klebsiella pneumoniae, 100 mg/L (≈ 308 µM); against Staphylococcus aureus, 12.5 mg/L (≈ 38.5 µM); with Escherichia coli, 12.5 mg/L (≈ 38.5 µM); against Pseudomonas aeruginosa it was 12.5 mg/L (≈ 38.5 µM); in the assay on Candida albicans it was 12.5 mg/L (≈ 38.5 µM).
As for `Oc1ccc(-c2nnc(-c3cc(Br)c(Br)[nH]3)o2)cc1`, the MIC in assay [1] was determined as 25 mg/L (≈ 64.9 µM); against Klebsiella pneumoniae it was 100 mg/L (≈ 260 µM); in the assay on Staphylococcus aureus it was 12.5 mg/L (≈ 32.5 µM); in the assay with Escherichia coli, 12.5 mg/L (≈ 32.5 µM); in the assay on Pseudomonas aeruginosa it was 6.25 mg/L (≈ 16.2 µM); against Candida albicans, 12.5 mg/L (≈ 32.5 µM).
Turning to `CSc1nnc(-c2cc(Br)c(Br)[nH]2)o1`, the MIC in assay [1] came to 89.5 mg/L (≈ 264 µM); against Klebsiella pneumoniae, 100 mg/L (≈ 295 µM); in the assay with Staphylococcus aureus, 12.5 mg/L (≈ 36.9 µM); with Escherichia coli, 12.5 mg/L (≈ 36.9 µM); in the assay on Pseudomonas aeruginosa it was 25 mg/L (≈ 73.7 µM); with Candida albicans it was 12.5 mg/L (≈ 36.9 µM).
In the case of `Oc1ccccc1-c1nnc(-c2cc(Br)c(Br)[nH]2)o1`, the MIC in assay [1] was 36.5 mg/L (≈ 94.8 µM); in the assay with Klebsiella pneumoniae it was 100 mg/L (≈ 260 µM); with Staphylococcus aureus it was 1.56 mg/L (≈ 4.05 µM); against Escherichia coli, 3.12 mg/L (≈ 8.12 µM); in the assay with Pseudomonas aeruginosa it was 12.5 mg/L (≈ 32.5 µM); with Candida albicans, 6.25 mg/L (≈ 16.2 µM).
As for `COc1ccc(-c2nnc(-c3cc(Br)c(Br)[nH]3)o2)cc1`, the MIC in assay [1] worked out at 56.5 mg/L (≈ 142 µM); in the assay with Klebsiella pneumoniae it was 100 mg/L (≈ 251 µM); against Staphylococcus aureus it was 3.12 mg/L (≈ 7.83 µM); in the assay on Escherichia coli, 3.12 mg/L (≈ 7.83 µM); in the assay with Pseudomonas aeruginosa it was 6.25 mg/L (≈ 15.7 µM); in the assay with Candida albicans it was 12.5 mg/L (≈ 31.3 µM).
On to `O=C(O)c1cn(C2CC2)c2cc(N3CCNCC3)c(F)cc2c1=O` [CIPROFLOXACIN], for which the figures for the MIC in the assay on Klebsiella pneumoniae, in the assay on Staphylococcus aureus and in the assay on Pseudomonas aeruginosa were 1.56 mg/L (≈ 4.71 µM), 1.56 mg/L (≈ 4.71 µM) and 3.12 mg/L (≈ 9.43 µM), respectively.
